Data taken from ChEMBL document CHEMBL4270537, “Design and biological evaluation of novel triaryl pyrazoline derivatives with dioxane moiety for selective BRAFV600E inhibition” (Eur J Med Chem, 2018).
Active and inactive are the calls of the source. No cut-off for these calls is given here.

How the values were obtained:
A-375 [1] = test: Induction of apoptosis in human A375 cells assessed as late apoptotic cells at 2.5 uM after 24 hrs by Annexin V-FITC/PI staining based flow cytometry (reference value: 4.26%); format: functional
HT-29 = test: Antiproliferative activity against human HT-29 cells after 48 hrs by MTT assay; format: functional; conditions: HT-29, 48 h
Procedure, shortened: (§1)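 MTT reduction assay. Cell lines grown to log phase in DMEM with 10% FBS (A375 in DMEM with sodium pyruvate added), seeded at 10⁴ cells/well in 96-well plates. Three replicate wells per concentration, each assay run three times, GI50 averaged.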

A-375 [2] = test: Induction of apoptosis in human A375 cells assessed as early apoptotic cells at 10 uM after 24 hrs by Annexin V-FITC/PI staining based flow cytometry (reference value: 5.45%); format: functional
A-375 [3] = test: Antitumor activity against human A375 cells xenografted in nude mouse assessed as decrease in tumor weight at 10 mg/kg, ip administered every second day for 14 days and measured on day 15 relative to control; format: functional
Procedure, shortened: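 A375 cells, 3 × 10⁶ in 0.1 mL cold PBS, injected subcutaneously into right flank of nude mice. Treatment began when tumors reached ~100 mm³; mice randomized, 5 per group. Compound suspended in olive oil, given intraperitoneally every second day for 14 days. Body weight recorded every two days; tumors excised and weighed on day 15.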

[4] = molecular target: Mitogen-activated protein kinase 14 (Homo sapiens, UniProt Q16539); test: Inhibition of N-terminal flag-tagged p38alpha (unknown origin) expressed in baculovirus expression system using MBP as substrate preincubated for 5 mins followed by substrate addition measured after 60 mins in presence of [gamma-32P]ATP by topcount scintillation method
Sequence of Mitogen-activated protein kinase 14 (Q16539 whole entry): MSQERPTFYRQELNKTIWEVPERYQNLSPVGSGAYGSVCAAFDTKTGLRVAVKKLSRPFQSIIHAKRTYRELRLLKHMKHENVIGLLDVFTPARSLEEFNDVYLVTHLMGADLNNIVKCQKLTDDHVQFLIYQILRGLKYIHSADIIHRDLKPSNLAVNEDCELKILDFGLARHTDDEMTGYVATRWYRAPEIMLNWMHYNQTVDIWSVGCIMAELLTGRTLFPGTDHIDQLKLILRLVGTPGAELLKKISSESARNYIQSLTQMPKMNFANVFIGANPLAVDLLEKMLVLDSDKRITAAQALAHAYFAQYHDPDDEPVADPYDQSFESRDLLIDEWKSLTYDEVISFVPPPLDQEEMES
Procedure, shortened: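 Baculovirus-expressed N-terminal FLAG-tagged kinases in 25 mM HEPES pH 7.5, 10 mM Mg acetate, 1 mM DTT, 0.5 µM ATP plus [γ-³²P]ATP, 50 µL. p38α: 100 ng enzyme, MBP substrate. JNK1: 10 ng enzyme, 1 µg c-Jun. Compound and enzyme preincubated 5 min, ATP started the reaction, 60 min at 30 °C. Stopped with 10% TCA, filtered, washed with 3% phosphoric acid, counted by TopCount.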

A-375 [5] = test: Induction of apoptosis in human A375 cells after 24 to 72 hrs by Annexin V-FITC/PI staining based flow cytometry; format: functional, cell-based
Procedure, shortened: (§2)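 Apoptosis time course. A375 cells in 24-well plates (about 10⁵/well) at 2 µM for 0, 24, 48 and 72 h. Harvested by trypsin, washed in PBS, stained 15 min at room temperature in the dark with Annexin V-FITC/PI, analysed by flow cytometry.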

A-375 [6] = test: Induction of apoptosis in human A375 cells assessed as viable cells at 5 uM after 24 hrs by Annexin V-FITC/PI staining based flow cytometry (reference value: 88.7%); format: functional; conditions: A-375, 24 h, read-out: Activity
A-375 [7] = test: Induction of apoptosis in human A375 cells assessed as early apoptotic cells at 20 uM after 24 hrs by Annexin V-FITC/PI staining based flow cytometry (reference value: 5.45%); format: functional
A-375 [8] = test: Induction of apoptosis in human A375 cells assessed as viable cells at 2 uM after 72 hrs by Annexin V-FITC/PI staining based flow cytometry (reference value: 89.4%); format: functional; conditions: A-375, 72 h, read-out: Activity
HCT-116 = test: Antiproliferative activity against human HCT116 cells after 48 hrs by MTT assay; format: functional; conditions: HCT-116, 48 h; procedure, shortened: as §1
A-375 [9] = test: Induction of apoptosis in human A375 cells assessed as early apoptotic cells at 2 uM after 48 hrs by Annexin V-FITC/PI staining based flow cytometry (reference value: 5.42%); format: functional; procedure, shortened: as §2
[10] = molecular target: T1, Serine/threonine-protein kinase B-raf (Homo sapiens, UniProt P15056); test: Inhibition of recombinant human full length GST-tagged wild type BRAF expressed in baculovirus expression system using recombinant human full length N-terminal His-tagged MEK1 as substrate preincubated for 1 hr followed by substrate addition measured after 25 mins
T1 sequence (P15056 whole entry): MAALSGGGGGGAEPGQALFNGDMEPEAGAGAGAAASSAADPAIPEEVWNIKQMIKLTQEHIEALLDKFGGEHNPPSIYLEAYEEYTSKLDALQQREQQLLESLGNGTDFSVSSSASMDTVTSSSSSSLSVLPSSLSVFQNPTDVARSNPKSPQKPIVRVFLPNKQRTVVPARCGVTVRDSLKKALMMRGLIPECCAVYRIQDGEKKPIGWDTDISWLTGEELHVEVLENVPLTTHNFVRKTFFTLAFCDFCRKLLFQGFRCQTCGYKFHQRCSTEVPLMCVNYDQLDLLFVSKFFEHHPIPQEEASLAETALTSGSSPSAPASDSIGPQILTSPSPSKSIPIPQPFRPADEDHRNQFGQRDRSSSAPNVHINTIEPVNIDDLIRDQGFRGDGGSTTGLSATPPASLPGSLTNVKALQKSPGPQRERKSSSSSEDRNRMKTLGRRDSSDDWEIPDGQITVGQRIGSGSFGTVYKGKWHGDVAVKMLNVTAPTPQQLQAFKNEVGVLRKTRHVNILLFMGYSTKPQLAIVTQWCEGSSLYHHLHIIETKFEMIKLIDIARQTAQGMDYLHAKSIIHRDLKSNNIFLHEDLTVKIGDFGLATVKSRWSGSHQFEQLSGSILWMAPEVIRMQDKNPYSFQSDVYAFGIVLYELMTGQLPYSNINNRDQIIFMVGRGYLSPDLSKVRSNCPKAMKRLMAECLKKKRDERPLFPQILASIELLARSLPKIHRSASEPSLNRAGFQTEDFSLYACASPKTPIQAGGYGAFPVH

A-375 [11] = test: Cell cycle arrest in human A375 cells assessed as accumulation at S phase at 2 uM after 72 hrs by propidium iodide staining based flow cytometry (reference value: 21.3%); format: functional
A-375 [12] = test: Induction of apoptosis in human A375 cells assessed as viable cells at 10 uM after 24 hrs by Annexin V-FITC/PI staining based flow cytometry (reference value: 88.7%); format: functional; conditions: A-375, 24 h, read-out: Activity
Mus musculus = test: Toxicity in nude mouse xenografted with human A375 cells assessed as body weight loss at 5 to 10 mg/kg, ip administered every second day for 14 days and measured every 2 days; format: organism-based; conditions: in vivo
Procedure, shortened: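 Nude mice bearing subcutaneous right-flank A375 xenografts (3×10⁶ cells in cold PBS) were randomized into groups of 5 at about 100 mm³. Compounds were suspended in olive oil and given intraperitoneally every second day for 14 days. Body weight was recorded every two days.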

A-375 [13] = test: Cell cycle arrest in human A375 cells assessed as accumulation at G2/M phase at 5 uM after 24 hrs by propidium iodide staining based flow cytometry (reference value: 5.1%); format: functional
A-375 [14] = test: Cell cycle arrest in human A375 cells assessed as accumulation at S phase at 5 uM after 24 hrs by propidium iodide staining based flow cytometry (reference value: 21.3%); format: functional
[15] = molecular target: T1, Serine/threonine-protein kinase B-raf; test: Inhibition of wild type BRAF in human WM1361 cells assessed as decrease in ERK1/2 phosphorylation up to 5 uM after 30 mins by Western blot analysis; format: cell-based
A-375 [16] = test: Induction of apoptosis in human A375 cells assessed as early apoptotic cells at 5 uM after 24 hrs by Annexin V-FITC/PI staining based flow cytometry (reference value: 5.45%); format: functional
A-375 [17] = test: Induction of apoptosis in human A375 cells assessed as viable cells at 20 uM after 24 hrs by Annexin V-FITC/PI staining based flow cytometry (reference value: 88.7%); format: functional; conditions: A-375, 24 h, read-out: Activity
A-375 [18] = test: Induction of apoptosis in human A375 cells assessed as early apoptotic cells at 2 uM after 24 hrs by Annexin V-FITC/PI staining based flow cytometry (reference value: 5.42%); format: functional; procedure, shortened: as §2
A-375 [19] = test: Cell cycle arrest in human A375 cells assessed as accumulation at G1 phase at 10 uM after 24 hrs by propidium iodide staining based flow cytometry (reference value: 73.6%); format: functional
A-375 [20] = test: Induction of apoptosis in human A375 cells assessed as necrotic cells at 2 uM after 72 hrs by Annexin V-FITC/PI staining based flow cytometry (reference value: 1.55%); format: functional
[21] = molecular target: Dual specificity mitogen-activated protein kinase kinase; MEK1/2 (Homo sapiens, UniProt P36507+Q02750); test: Inhibition of MEK1/2 (unknown origin); format: protein assay
A-375 [22] = test: Induction of apoptosis in human A375 cells assessed as necrotic cells at 2.5 uM after 24 hrs by Annexin V-FITC/PI staining based flow cytometry (reference value: 1.61%); format: functional
WM 266-4 = test: Antiproliferative activity against human WM266.4 cells after 48 hrs by MTT assay; format: functional; conditions: WM 266-4, 48 h; procedure, shortened: as §1
[23] = Cytotoxicity against HEK293T cells assessed as decrease in cell viability after 48 hrs by MTT assay; format: cell-based, HEK-293T; conditions: human; procedure, shortened: as §1
A-375 [24] = test: Cell cycle arrest in human A375 cells assessed as accumulation at S phase at 10 uM after 24 hrs by propidium iodide staining based flow cytometry (reference value: 21.3%); format: functional

Which Activity (A-375 [1]) does the source give for `COc1cccc(C2=NN(C(=S)Nc3ccccc3)C(c3ccc4c(c3)OCCO4)C2)c1` (stereo not drawn) here?
Its Activity is 5.43%.

And the GI50 (HT-29)?
The GI50 was 2920 nM.

And the Activity (A-375 [2])?
The Activity was 45%.

What about the “fold change (FC)” value (A-375 [3]) of the same compound?
The value was 2.

And the IC50 [4]?
Its IC50 is greater than 200 µM.

And the Activity (A-375 [5])?
The Activity was “Dose-dependent effect”.

And the viability at 5 µM (A-375 [6])?
Its viability at 5 µM is 65%.

And the Activity (A-375 [7])?
The Activity was 49.6%.

What about the viability at 2 µM (A-375 [8]) of the same compound?
The viability at 2 µM was 71.1%.

And the GI50 (HCT-116)?
Its GI50 is greater than 200 µM.

And the Activity (A-375 [9])?
The Activity was 17.1%.

What about the IC50 [10] of the same compound?
The IC50 was greater than 200 µM.

What about the Activity (A-375 [11]) of the same compound?
The Activity was 27.6%.

And the viability at 10 µM (A-375 [12])?
Its viability at 10 µM is 41.5%.

And the Activity (Mus musculus)?
Its Activity is “Non-Toxic”.

And the Activity (A-375 [13])?
The Activity was 10.3%.

What about the Activity (A-375 [14]) of the same compound?
The Activity was 28.4%.

And the inhibition [15]?
The inhibition was “inactive”.

What about the Activity (A-375 [16]) of the same compound?
Its Activity is 23.4%.

What about the viability at 20 µM (A-375 [17]) of the same compound?
Its viability at 20 µM is 36.2%.

What about the Activity (A-375 [18]) of the same compound?
The Activity was 10.9%.

What about the Activity (A-375 [19]) of the same compound?
The Activity was 68.1%.

What about the Activity (A-375 [20]) of the same compound?
The Activity was 2.24%.

And the IC50 [21]?
Its IC50 is 195 µM.

And the Activity (A-375 [22])?
The Activity was 3.46%.

And the GI50 (WM 266-4)?
The GI50 was 1380 nM.

What about the GI50 at 48 h [23] of the same compound?
Its GI50 at 48 h is greater than 200 µM.

And the Activity (A-375 [24])?
Its Activity is 13.8%.
